In brackets after ≈: the same amount, converted by molar mass. Activity calls are given as the source filed them. No cut-off for these calls is given here.
Legend:
Rattus norvegicus [1] = test: Sleep promoting effect in free moving Wistar rat with chronically implanted electrodes assessed as increase in duration of REM sleep at 10 and 30 mg/kg, ip after 2 hrs by polysomnogram recordings method; format: functional, organism-based; parameters: dose 30 mg/kg
In short: (§1)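 Male Wistar rats, 10 weeks old, implanted under pentobarbital with frontal and parietal EEG screw electrodes plus EMG. Recovered ≥7 days, then singly housed and acclimated, tethered and freely moving. Dosed ip between 18:50 and 19:00, before lights-off. EEG filtered 0.16–30 Hz, EMG 5.3–1000 Hz, scored in 8-s epochs. Sleep latency = first 15 consecutive sleep epochs. Analysed over 2 h; n = 8–10; Dunnett or Steel tests.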

[2] = biological target: T1, Orexin/Hypocretin receptor type 1 (Rattus norvegicus) (UniProt P56718); test: Antagonist activity against rat OX1 receptor assessed as reduction in [Ala6,12]orexin-A-induced intracellular Ca2+ mobilization incubated for 30 mins by Fluo-4 AM dye based fluorescence assay; format: functional, cell-based
T1 sequence (whole entry): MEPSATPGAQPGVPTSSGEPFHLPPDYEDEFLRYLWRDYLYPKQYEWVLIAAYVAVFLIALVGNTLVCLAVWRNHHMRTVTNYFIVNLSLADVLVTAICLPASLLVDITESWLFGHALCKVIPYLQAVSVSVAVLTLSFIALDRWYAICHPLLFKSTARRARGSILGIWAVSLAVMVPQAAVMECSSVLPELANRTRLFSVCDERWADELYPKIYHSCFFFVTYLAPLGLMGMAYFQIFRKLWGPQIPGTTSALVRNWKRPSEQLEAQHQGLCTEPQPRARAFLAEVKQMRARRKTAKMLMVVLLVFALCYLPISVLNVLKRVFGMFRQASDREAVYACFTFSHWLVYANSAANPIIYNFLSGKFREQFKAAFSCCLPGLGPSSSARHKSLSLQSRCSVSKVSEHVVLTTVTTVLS
In short: (§2)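 Cells seeded at 2.4 × 10⁴/well and cultured for 18 h. Compound added for 30 min at room temperature. Peak fluorescence minus basal was normalised to the maximal [Ala6,12]orexin-A response. Kb = IC50/(1+[L]/EC50). At least three independent runs in duplicate; mean ± SE.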

[3] = Ratio of drug level in CSF to plasma in Sprague-Dawley rat at 10 mg/kg, po
[4] = Drug excretion in rat bile; format: ADME, tissue-based; conditions: read-out: Drug excretion
Rattus norvegicus [5] = test: Sleep promoting effect in free moving Wistar rat with chronically implanted electrodes assessed as reduction in latency until total sleep at 3 to 30 mg/kg, ip by polysomnogram recordings method; format: functional, organism-based; in short: as §1
Rattus norvegicus [6] = test: Toxicity in Sprague-Dawley rat assessed as effect on rotarod performance at 3 to 30 mg/kg, ip administered 30 mins prior to the test by rotarod test; conditions: in vivo, 0.5 h
[7] = Volume of distribution in Sprague-Dawley rat at 2 mg/kg, iv; format: ADME, organism-based; parameters: dose 2 mg/kg, route intravenous; conditions: in vivo
In short: (§3)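 Fasted male Sprague–Dawley rats (n = 3) given 2 mg/kg iv. Vd and CL taken from the iv profile. T1/2 calculated as ln2·Vd/CL.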

[8] = Tmax in dog at 3 mg/kg, po; format: ADME, organism-based, Canis lupus familiaris; parameters: dose 3 mg/kg, route oral; conditions: in vivo
In short: (§4)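 Fasted male rats dosed orally at 10 mg/kg, and male dogs at 3 mg/kg (n = 3). Tmax read from the oral profile. F calculated against the iv arm (rat 2 mg/kg, dog 0.5 mg/kg).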

[9] = Clearance in Sprague-Dawley rat at 2 mg/kg, iv; format: ADME, organism-based; parameters: dose 2 mg/kg, route intravenous; conditions: in vivo; in short: as §3
[10] = biological target: T2, Orexin receptor type 2 (Rattus norvegicus) (UniProt P56719); test: Antagonist activity against rat OX2 receptor assessed as reduction in [Ala6,12]orexin-A-induced intracellular Ca2+ mobilization incubated for 30 mins by Fluo-4 AM dye based fluorescence assay; format: functional, cell-based; in short: as §2
T2 sequence (whole entry): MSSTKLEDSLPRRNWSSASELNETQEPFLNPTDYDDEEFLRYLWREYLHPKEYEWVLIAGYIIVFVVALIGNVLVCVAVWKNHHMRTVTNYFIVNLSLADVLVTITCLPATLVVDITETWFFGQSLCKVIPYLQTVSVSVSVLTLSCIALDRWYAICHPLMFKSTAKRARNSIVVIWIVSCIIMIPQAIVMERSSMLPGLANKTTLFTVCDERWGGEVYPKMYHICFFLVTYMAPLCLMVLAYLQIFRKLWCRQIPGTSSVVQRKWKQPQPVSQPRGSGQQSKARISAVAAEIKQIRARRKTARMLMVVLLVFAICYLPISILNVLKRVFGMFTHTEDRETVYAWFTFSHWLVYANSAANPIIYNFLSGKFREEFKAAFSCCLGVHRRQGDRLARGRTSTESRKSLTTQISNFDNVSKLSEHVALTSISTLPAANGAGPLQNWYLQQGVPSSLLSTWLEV

[11] = Drug excretion in rat urine; format: ADME; conditions: read-out: Drug excretion
[12] = Drug metabolism in human liver microsomes at 5 uM after 15 mins; format: ADME; conditions: read-out: Drug metabolism
In short: (§5)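 Liver microsomes at 1 mg protein/mL with 5 µM compound, incubated 15 min. Value reported as percentage of compound metabolized.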

[13] = Cmax in free moving Wistar rat with chronically implanted electrodes 3 mg/kg, ip after 0.33 hrs; format: ADME, organism-based; parameters: dose 3 mg/kg, route intraperitoneal; conditions: in vivo
[14] = Half life in dog at 0.5 mg/kg, iv; format: ADME, organism-based, Canis lupus familiaris; parameters: dose 0.5 mg/kg, route intravenous; conditions: in vivo
In short: (§6)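 Male dogs given 0.5 mg/kg iv (n = 3). Vd and CL derived from the iv profile. T1/2 = ln2·Vd/CL.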

[15] = Drug metabolism in rat liver microsomes at 5 uM after 15 mins; format: ADME; conditions: read-out: Drug metabolism; in short: as §5
[16] = Oral bioavailability in dog at 3 mg/kg; format: ADME, organism-based, Canis lupus familiaris; conditions: in vivo; in short: as §4
[17] = Tmax in Sprague-Dawley rat at 10 mg/kg, po; format: ADME, organism-based; parameters: dose 10 mg/kg, route oral; conditions: in vivo; in short: as §4
[18] = Half life in Sprague-Dawley rat at 2 mg/kg, iv; format: ADME, organism-based; parameters: dose 2 mg/kg, route intravenous; conditions: in vivo; in short: as §3
[19] = Drug metabolism in dog liver microsomes at 5 uM after 15 mins; format: ADME, Canis lupus familiaris; conditions: read-out: Drug metabolism; in short: as §5
Rattus norvegicus [20] = test: Sleep promoting effect in ip dosed free moving Wistar rat with chronically implanted electrodes assessed as by polysomnogram recordings method; conditions: read-out: MED
[21] = Volume of distribution in dog at 0.5 mg/kg, iv; format: ADME, organism-based, Canis lupus familiaris; parameters: dose 0.5 mg/kg, route intravenous; conditions: in vivo; in short: as §6
[22] = system: Ribosyldihydronicotinamide dehydrogenase (NQO2) (Homo sapiens); test: Binding affinity to MT3 receptor (unknown origin) at 10 uM
[23] = Solubility in pH 6.8 phosphate buffer; format: physicochemical
In short: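 Aqueous solubility measured in pH 6.8 phosphate buffer.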

[24] = Oral bioavailability in Sprague-Dawley rat at 10 mg/kg; format: ADME, organism-based; conditions: in vivo; in short: as §4
[25] = Ratio of drug level in brain to plasma in Sprague-Dawley rat at 10 mg/kg, po; conditions: read-out: BPR
[26] = Clearance in dog at 0.5 mg/kg, iv; format: ADME, organism-based, Canis lupus familiaris; parameters: dose 0.5 mg/kg, route intravenous; conditions: in vivo; in short: as §6
Rattus norvegicus [27] = test: Sleep promoting effect in free moving Wistar rat with chronically implanted electrodes assessed as increase in duration of NREM sleep at 10 and 30 mg/kg, ip by polysomnogram recordings method; format: functional, organism-based; parameters: dose 30 mg/kg; in short: as §1

Kb [2]: 5.08 nM | Kp [3]: 0.06 | dose excreted [4]: 0.2% | Vd [7]: 1.71 L/kg | Tmax [8]: 40 min | clearance [9]: 66 mL/min/kg | Kb [10]: 6.06 nM | dose excreted [11]: 0.4% | metabolised at 0.25 h, 5 µM [12]: 24.1% | Cmax [13]: 728 nM | half-life [14]: 57.7 min | metabolised at 0.25 h, 5 µM [15]: 79.9% | bioavailability [16]: 80.2% | Tmax [17]: 50 min | half-life [18]: 17.9 min | metabolised at 0.25 h, 5 µM [19]: 7.3% | Vd [21]: 0.745 L/kg | Activity [22]: 66% | solubility [23]: 30.2 µg/mL (≈ 74.5 µM) | bioavailability [24]: 14.9% | Kp [25]: 0.17 | clearance [26]: 9.97 mL/min/kg
Compound: CCN(CCn1ccc(-c2ccc(F)cn2)n1)C(=O)c1ccccc1-n1nccn1
Activity (Rattus norvegicus [1]): inactive | Activity (Rattus norvegicus [5]): Dose-dependent effect | Activity (Rattus norvegicus [6]): Non-toxic | minimal effective dose (Rattus norvegicus [20]): 3 mg/kg | Activity (Rattus norvegicus [27]): Active

From ChEMBL document CHEMBL3397044, “Discovery and in vitro and in vivo profiles of N-ethyl-N-[2-[3-(5-fluoro-2-pyridinyl)-1H-pyrazol-1-yl]ethyl]-2-(2H-1,2,3-triazol-2-yl)-benzamide as a novel class of dual orexin receptor antagonist” (Bioorg Med Chem, 2015)
